Source: PubChem BioAssay (several laboratories)
Most compounds without a hit are left out; they make up all but 2.6% or so of the library.
Platelet DG rel = platelet dense granule release activity | human platelet-rich plasma, SFLLRN dense granule ATP release, luminescence | hit rate 0.22% among 300,000 | inhibition, %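 (compounds screened at 7.5 µM in platelet-rich plasma)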 | AID 1663;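 active means mean replicate score, as percent of positive control, at or above 50; inconclusive means mean below 50 but at least one replicate at or above 50; inactive means mean and every replicate below 50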
SENP6 block = SENP6 protease inhibition; Recombinant SENP6 catalytic domain, aminoluciferin luminescence; inhibition, % at 10 µM; hit rate 1.8% among 330,000; AID 2599;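 active means inhibition above about 50% at the single tested dose, limit read from the data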;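 further: plate controls were DMSO wells with enzyme for no effect and DMSO wells lacking enzyme for full effect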
SENP8 block-1 = inhibitors of human SENP8 protease; AID 2540; purified SENP8, Z-RLRGG-aminoluciferin cleavage, luminescence; hit rate 1.2% among 330,000; inhibition, % at 10 µM; in the data active means inhibition above about 50%
Target sequence (Q96LD8 whole entry, looked up): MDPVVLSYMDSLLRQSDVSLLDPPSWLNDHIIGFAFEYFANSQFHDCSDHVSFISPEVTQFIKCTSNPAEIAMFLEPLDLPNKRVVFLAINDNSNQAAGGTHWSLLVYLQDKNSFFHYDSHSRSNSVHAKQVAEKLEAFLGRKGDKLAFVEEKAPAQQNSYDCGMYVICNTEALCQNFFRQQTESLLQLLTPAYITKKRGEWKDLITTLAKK
SENP1 FRET inh = SENP1 (human) catalytic domain inhibition. Q9P0U3. recombinant SENP1 catalytic domain, CyPet-SUMO1-YPet FRET cleavage. inhibition, % at 10 µM. hit rate 0.21% among 360,000. AID 624204;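 active means inhibition at least 30% at 10 µM, raw YFP signal under a set limit, fluorescence ratio 0.5 to 1.5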;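 further: 0% = enzyme with DMSO and 100% = no enzyme wells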
Target sequence (Q9P0U3 419-644 limits assumed): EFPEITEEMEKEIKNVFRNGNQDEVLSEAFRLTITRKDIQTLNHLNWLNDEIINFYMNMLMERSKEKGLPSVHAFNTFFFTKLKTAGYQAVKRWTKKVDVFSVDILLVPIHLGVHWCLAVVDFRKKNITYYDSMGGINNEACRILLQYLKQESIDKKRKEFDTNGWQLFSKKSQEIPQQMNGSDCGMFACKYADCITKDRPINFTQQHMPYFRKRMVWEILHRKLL
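material = recombinant human SENP1 catalytic domain, His6-tagged | quantity = 20 pM enzyme | reagent = 25 nM SUMO1 FRET substrate | compound dosing = 10 µM single point, 0.5% DMSO | timing = 50 min enzyme reaction, room temperature, light-protected | detection = FRET, CFP and YFP emission | control set = no-enzyme low, enzyme-DMSO high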
SENP8 block-2 = blocks human SENP8 cleavage of Nedd8 substrate; recombinant SENP8, Nedd8 substrate fluorescence; inhibition, % at 20 µM; hit rate 0.64% among 360,000; in the data active means inhibition mostly above about 40%, no sharp cut-off; inactive means mostly below about 27%
SENP7 block = blocks the human protease SENP7. inhibition, % at 5 µM. hit rate 1.5% among 330,000. recombinant SENP7, Z-RLRGG-aminoluciferin luminescence, 40 min. Q9BQF6;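 active means inhibition above about 50% at the single test dose, limit read from the data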;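 further: plate controls were DMSO with enzyme for no effect and no enzyme buffer wells for full effect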
SENP8 conf = confirmation of human SENP8 protease inhibitors. AID 624319. shares compounds with SENP8 block-2. inhibition, % at 25 µM. purified SENP8, Nedd8-AMC/pro-Nedd8 cleavage fluorescence, 30 min. hit rate 15% among 1,400; in the data active means inhibition mostly above about 39%, no sharp cut-off; inactive means mostly below about 34%
* marks the source's active call; other numbers are inactive results; ? = inconclusive; . = no result given.

SMILES	Platelet DG rel	SENP6 block	SENP8 block-1	SENP1 FRET inh	SENP8 block-2	SENP7 block	SENP8 conf
Cc1cc(C)n(-c2ccc(C(=O)N3CCN(S(=O)(=O)c4ccc(Br)cc4Cl)CC3)cc2)n1	.	.	.	3	42*	.	8
Cc1ccc(C(=O)Nc2nc(=O)n(C)s2)cc1	-1	49	6	-2	6	38	.
O=C1SCCN1N=Cc1ccc([N+](=O)[O-])o1	.	.	.	1	55*	.	18
COc1ccccc1CN(C)C[C@H]1OCc2cnnn2CCCC(=O)N([C@H](C)CO)C[C@@H]1C	.	.	.	1	2	.	.
CCSc1nnc(NC(NC(=O)c2ccco2)(C(F)(F)F)C(F)(F)F)s1	-2	11	3	0	41*	-1	28
COc1ccc(C(c2sc3nc(C)nn3c2O)N2CCC3(CC2)OCCO3)cc1 (stereo not given)	.	-26	-7	4	25	-10	.
Cc1cc(C)n(C(C)CNS(=O)(=O)c2ccc(C)c(C)c2)n1 (stereo not given)	-9	-21	-11	1	10	-6	.
O=[N+]([O-])c1ccc(N2CCOCC2)cc1NC(c1ccccc1)c1ccccc1	-13	-2	-6	1	28	7	.
CC(=O)N(C1=C(N2CCOCC2)C(=O)c2ccccc2C1=O)c1ccc(C(=O)O)cc1	-4	18	19	0	18	34	.
O=C(Nc1ccc(Cl)cc1)Nc1ccc(S(=O)(=O)Nc2ncccn2)cc1	0	12	8	1	6	-5	.
Nc1nc2c(ncn2[C@@H]2O[C@H](CNC(=O)[C@H](N)Cc3ccccc3)[C@@H](O)[C@H]2O)c(=O)[nH]1	.	.	.	0	32	.	.
Cc1ccc2c(c1)c1c3n2CCN(C(=O)CN2CCN(C)CC2)C3CCC1 (stereo not given)	-4	3	1	3	-118	6	.
Cc1ccc(C(=O)Nc2ccc3c(c2)OCO3)cc1S(=O)(=O)N1CCCC1	0	-20	-9	1	21	-10	.
O=C(O)CCCCCCCCCCCc1ccccc1	2	34	41	-1	56*	-2	3
C/C(=N\Nc1ccc(S(=O)(=O)Nc2ccccc2)cc1[N+](=O)[O-])c1ccc(N2CCOCC2)cc1	-1	0	8	1	44*	7	15
CCNCC(=O)N1c2ccccc2CCc2ccc(NC(=O)OC(C)C)cc21	9	-1	-2	0	14	0	.
Cc1cc(=O)n(-c2ccc3ccccc3n2)[nH]1	7	16	-3	3	47*	4	17
CCC(C)Nc1nc(N)c([N+](=O)[O-])c(Nc2cc(OC)ccc2OC)n1 (stereo not given)	-4	3	11	1	45*	9	31
O=C(CCNC(=O)c1ccccc1)Nc1ccc(Cl)c(S(=O)(=O)N2CCCCC2)c1	.	-15	1	2	1	9	.
O=C(O)c1cc([N+](=O)[O-])ccc1N1CCCCC1	10	-13	-8	3	42*	-5	16
NS(=O)(=O)c1ccc(CCNC(=O)COC(=O)c2ccc([N+](=O)[O-])o2)cc1	.	16	14	1	47*	7	89*
Cc1cc(=O)n(-c2ccc(O)cc2)[nH]1	0	-7	-7	1	79*	6	38*
CC1(C)C[C@H]2C3=CCC4[C@@]5(C)CC[C@H](O)[C@](C)(CO)C5CC[C@@]4(C)[C@]3(C)CC[C@@]2(C)[C@H](O)[C@@H]1O (stereo not given in full)	.	-26	-14	3	40*	-6	4
Cc1ccc(NC(=O)C2CCCO2)c(Br)c1 (stereo not given)	-1	-23	-5	2	1	-1	.
CC(C)C[C@@H](CO)N1CCN(Cc2ccc([N+](=O)[O-])cc2)CCC1=O	-3	-10	-3	4	-3	11	.
SMILES	Platelet DG rel	SENP6 block	SENP8 block-1	SENP1 FRET inh	SENP8 block-2	SENP7 block	SENP8 conf
Brc1ccc(N/N=C(/N=Nc2nn[nH]n2)c2ccccc2)cc1	6	10	-1	4	40	1	.
O=C(CC(c1ccccc1)c1ccccc1)NCc1cccnc1	0	-1	1	2	41*	0	13
CC(C)/C=C/CN1CCCC(N2CCN(c3cccc(Cl)c3)CC2)C1 (stereo not given)	-8	-3	-3	-1	16	6	.
O=[N+]([O-])c1cccc(N=Nc2ccc(O)cc2O)c1	.	.	.	3	37	.	.
CCOC(=O)c1nnsc1NC(C)=O	-18	-1	-6	-8	10	-3	.
C=CCN1C=CC(=C/C=C(/C#N)C(=O)OCC)C=C1	-2	-31	-12	-19	61*	-9	29
CC(C)(CN=C1NS(=O)(=O)c2ccccc21)CNC(=O)c1ccccc1	4	-10	-7	0	0	-6	.
O=C(Nc1ccccc1)OCC1CCCN2CCCCC12 (stereo not given)	10	-9	-8	1	29	-5	.
CC(=O)Nc1ccc(NC(=O)COc2cc(O)c3c(c2)OC(C)(C)CC3=O)cc1	-2	-8	-8	0	41*	5	12
CC(=O)N1CCCc2cc(S(=O)(=O)NC(C(=O)NC3CCCCC3)C(C)C)ccc21 (stereo not given)	-20	-18	2	2	11	4	.
CC1=NN(c2ccccc2C)C(=O)C1	.	.	.	1	51*	.	22
CC(=O)Oc1ccc2occ(-c3ccccc3)c2c1	-1	-6	1	-1	10	-4	.
Cc1ccc(S(=O)(=O)NCC2CCCO2)cc1[N+](=O)[O-] (stereo not given)	-5	0	-14	1	45*	-11	7
Cc1ccc(N2C(=O)Cc3ccccc3C2=O)cc1	-4	40	23	-4	69*	17	55*
CCN(CC)C(=O)c1cccc(-c2csc(C(C)(O)c3cccc(F)c3)n2)c1 (stereo not given)	.	.	.	1	16	.	.
Cc1nc2c(O)c3c(c(O)c2nc1C)C1C=CC3CC1	.	.	.	0	42*	.	7
COc1ccc(NC(=O)c2ccc3c(c2)OCCO3)cc1OC	4	33	8	1	11	19	.
O=C(CNc1ccc2c(c1)OCO2)N/N=C\c1ccccc1Cl	-4	7	3	-15	61*	6	15
COc1ccc(-c2nc[nH]c2[N+](=O)[O-])cc1	1	-6	1	2	49*	-7	17
COc1cccc(Nc2cc(N3CCOCC3)c3nonc3c2[N+](=O)[O-])c1	-11	4	-6	-19	44*	-9	14
CCOc1ccccc1NC(=O)NNC(=O)CCc1ccc(OC)cc1	9	9	3	4	4	-6	.
